Data set [1] concerns the target T1, Epidermal growth factor receptor (Homo sapiens, UniProt P00533). Nature of the data set: Inhibition of EGFR using GST-Crk as substrate assessed as phosphorylated Crk level after 20 mins by SDS-PAGE analysis. The procedure, abridged:
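Kinase mix was incubated with inhibitor at 0, 0.5, 2.5, 12.5 and 62.5 nM on ice for 10 min, then at 30 °C for 20 min. The reaction was quenched with SDS sample buffer at 100 °C for 4 min. Proteins were run on 10% SDS–PAGE and the dried gel was quantified by phosphorimager.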

In data set [2] the target is T1, Epidermal growth factor receptor. The data set is described as follows: Inhibition of EGFR-mediated intracellular tyrosine phosphorylation in EGF-stimulated human A431 cells after 2.5 hrs by SDS-PAGE analysis. The class given is cell-based, A-431. Summed up: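 A431 cells were grown 2 days in DMEM with 10% FCS at 37 °C, 5% CO₂, then serum-starved 18 h. Inhibitor was added at 0, 10, 50, 250 and 1000 nM for 2.5 h at 37 °C. Cells were stimulated with 100 ng/ml EGF for 5 min and lysed in SDS buffer with 1 mM vanadate. Lysates were run on 10% SDS–PAGE, immunoblotted with anti-phosphotyrosine (pY99, 4G10), detected by ECL, and quantified by densitometry.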

The target in data set [3] is Tyrosine-protein kinase ABL1 (Homo sapiens) (UniProt P00519). The data set is described as follows: Inhibition of Abl at >[…] nM.
Data set [4] addresses Tyrosine-protein kinase ABL2 (Homo sapiens) (UniProt P42684). The data set is described as follows: Inhibition of Arg at >[…] nM.
The target of data set [5] is Proto-oncogene tyrosine-protein kinase Src (Homo sapiens) (UniProt P12931). Nature of the data set: Inhibition of c-Src at >1000 nM.
The nature of data set [6]: Oral bioavailability in rat at 35 mg/kg. It is filed as ADME, organism-based. The conditions noted are these: in vivo. Summed up: (§1)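 Rats given a single oral dose (35 mg/kg) and a separate single intravenous dose (35 mg/kg). Pharmacokinetic parameters were derived from these two dosings.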
The nature of data set [7]: Cmax in rat at 35 mg/kg, po. On the set-up: dose 35 mg/kg, route oral. The conditions noted are these: in vivo. It is filed as ADME, organism-based. The procedure, abridged: as §1
Another data set concerns Rattus norvegicus. The data set is described as follows: AUC in rat at 35 mg/kg, po. The class given is ADME, organism-based, Plasma. Further details: dose 35 mg/kg, route oral. Conditions: in vivo. Summed up: as §1
A short description of data set [8]: Half life in rat at 35 mg/kg, po. The class given is ADME, organism-based. Further details: dose 35 mg/kg, route oral. Conditions: in vivo. The procedure, abridged: as §1
Data set [9] is described as follows: Clearance in rat at 35 mg/kg, iv and 35 mg/kg, po. Conditions: in vivo. It is filed as ADME, organism-based. The procedure, abridged:
as §1

Data set [10] in a line: Volume of distribution at steady state in rat at 35 mg/kg, iv and 35 mg/kg, po. The class given is ADME, organism-based. The conditions noted are these: in vivo, read-out: Vdss. Summed up:
as §1

Data set [11] is described as follows: Mean residence time in rat at 35 mg/kg, iv and 35 mg/kg, po. The class given is ADME, organism-based. The conditions noted are these: in vivo. Summed up:
as §1

The next data set concerns A-431. Nature of the data set: Antitumor activity against human A431 cells xenografted in mouse assessed as inhibition of tumor growth administered as po qd. It is filed as functional, organism-based. The procedure, abridged: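 Mice carried A431 xenografts. At a tumor volume of about 20 mm³ they were randomized, n = 10/group. Dosing was oral, once daily, at 30, 60 and 120 mg/kg in 0.5% CMC-Na vehicle, for 18–30 days. The positive control was Taxol 30 mg/kg ip once weekly. Tumor size was followed.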
For orientation: Xenograft models place foreign cells or tissue in a host animal.

Active and inactive are the calls of the source. Some results are limits rather than exact numbers.

T1 sequence (P00533 whole entry): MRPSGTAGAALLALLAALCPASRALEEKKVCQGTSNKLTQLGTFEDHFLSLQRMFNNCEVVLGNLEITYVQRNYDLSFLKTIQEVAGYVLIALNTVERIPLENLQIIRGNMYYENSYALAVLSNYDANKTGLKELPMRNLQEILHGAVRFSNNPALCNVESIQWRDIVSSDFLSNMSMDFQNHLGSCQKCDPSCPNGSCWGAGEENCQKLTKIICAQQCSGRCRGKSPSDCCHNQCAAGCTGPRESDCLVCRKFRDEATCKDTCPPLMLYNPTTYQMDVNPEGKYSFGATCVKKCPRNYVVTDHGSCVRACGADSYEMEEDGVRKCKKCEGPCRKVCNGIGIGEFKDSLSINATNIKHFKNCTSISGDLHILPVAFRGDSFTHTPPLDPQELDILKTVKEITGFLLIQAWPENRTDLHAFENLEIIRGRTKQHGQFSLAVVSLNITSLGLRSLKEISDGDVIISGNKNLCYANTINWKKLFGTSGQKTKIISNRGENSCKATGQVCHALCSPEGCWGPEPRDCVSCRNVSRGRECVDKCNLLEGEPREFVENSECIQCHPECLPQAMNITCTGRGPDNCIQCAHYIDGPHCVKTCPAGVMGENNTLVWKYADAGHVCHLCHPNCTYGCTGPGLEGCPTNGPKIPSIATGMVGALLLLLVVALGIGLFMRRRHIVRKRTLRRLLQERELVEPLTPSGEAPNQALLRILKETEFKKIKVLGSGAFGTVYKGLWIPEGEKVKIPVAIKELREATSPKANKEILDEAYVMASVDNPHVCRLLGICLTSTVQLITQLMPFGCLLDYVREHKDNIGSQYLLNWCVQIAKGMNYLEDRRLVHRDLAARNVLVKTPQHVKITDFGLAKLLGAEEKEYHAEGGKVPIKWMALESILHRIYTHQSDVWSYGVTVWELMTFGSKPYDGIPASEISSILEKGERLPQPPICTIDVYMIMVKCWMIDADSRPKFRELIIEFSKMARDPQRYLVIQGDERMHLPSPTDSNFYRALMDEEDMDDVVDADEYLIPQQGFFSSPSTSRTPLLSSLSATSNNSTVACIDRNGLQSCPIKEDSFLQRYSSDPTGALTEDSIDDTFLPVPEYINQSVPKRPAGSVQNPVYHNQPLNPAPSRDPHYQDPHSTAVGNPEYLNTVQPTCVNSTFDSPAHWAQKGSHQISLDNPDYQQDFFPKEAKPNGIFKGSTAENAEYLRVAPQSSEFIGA
Tyrosine-protein kinase ABL1 (Homo sapiens), sequence (P00519 whole entry): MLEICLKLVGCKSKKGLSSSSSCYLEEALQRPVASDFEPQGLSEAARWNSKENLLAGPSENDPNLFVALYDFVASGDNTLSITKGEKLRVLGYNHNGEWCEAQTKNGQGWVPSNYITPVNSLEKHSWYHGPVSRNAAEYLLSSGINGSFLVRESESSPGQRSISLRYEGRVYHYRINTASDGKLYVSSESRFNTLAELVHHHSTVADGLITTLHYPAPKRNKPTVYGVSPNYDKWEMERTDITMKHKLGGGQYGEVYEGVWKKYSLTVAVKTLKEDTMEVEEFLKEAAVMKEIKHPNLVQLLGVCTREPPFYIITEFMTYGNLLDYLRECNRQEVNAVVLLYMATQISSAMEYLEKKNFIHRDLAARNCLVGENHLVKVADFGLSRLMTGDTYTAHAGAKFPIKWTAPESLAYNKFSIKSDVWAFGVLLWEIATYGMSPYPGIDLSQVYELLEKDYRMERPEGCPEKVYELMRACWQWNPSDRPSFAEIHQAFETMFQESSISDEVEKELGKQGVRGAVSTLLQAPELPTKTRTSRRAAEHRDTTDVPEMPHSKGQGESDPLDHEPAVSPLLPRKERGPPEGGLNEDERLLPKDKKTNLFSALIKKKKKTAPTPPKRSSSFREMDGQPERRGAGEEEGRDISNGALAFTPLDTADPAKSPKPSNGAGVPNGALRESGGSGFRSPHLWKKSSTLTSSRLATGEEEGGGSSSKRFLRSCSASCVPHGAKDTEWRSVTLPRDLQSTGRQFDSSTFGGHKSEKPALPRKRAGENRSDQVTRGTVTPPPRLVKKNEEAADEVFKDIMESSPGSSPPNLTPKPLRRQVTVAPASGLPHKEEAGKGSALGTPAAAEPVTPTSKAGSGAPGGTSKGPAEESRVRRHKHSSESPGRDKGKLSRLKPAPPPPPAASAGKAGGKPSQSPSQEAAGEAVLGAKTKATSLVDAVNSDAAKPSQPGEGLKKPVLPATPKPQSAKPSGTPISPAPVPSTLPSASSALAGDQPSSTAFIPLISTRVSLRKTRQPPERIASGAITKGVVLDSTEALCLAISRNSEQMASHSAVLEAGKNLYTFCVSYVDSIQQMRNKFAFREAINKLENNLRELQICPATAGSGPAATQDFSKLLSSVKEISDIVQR
Tyrosine-protein kinase ABL2 (Homo sapiens), sequence (P42684 whole entry): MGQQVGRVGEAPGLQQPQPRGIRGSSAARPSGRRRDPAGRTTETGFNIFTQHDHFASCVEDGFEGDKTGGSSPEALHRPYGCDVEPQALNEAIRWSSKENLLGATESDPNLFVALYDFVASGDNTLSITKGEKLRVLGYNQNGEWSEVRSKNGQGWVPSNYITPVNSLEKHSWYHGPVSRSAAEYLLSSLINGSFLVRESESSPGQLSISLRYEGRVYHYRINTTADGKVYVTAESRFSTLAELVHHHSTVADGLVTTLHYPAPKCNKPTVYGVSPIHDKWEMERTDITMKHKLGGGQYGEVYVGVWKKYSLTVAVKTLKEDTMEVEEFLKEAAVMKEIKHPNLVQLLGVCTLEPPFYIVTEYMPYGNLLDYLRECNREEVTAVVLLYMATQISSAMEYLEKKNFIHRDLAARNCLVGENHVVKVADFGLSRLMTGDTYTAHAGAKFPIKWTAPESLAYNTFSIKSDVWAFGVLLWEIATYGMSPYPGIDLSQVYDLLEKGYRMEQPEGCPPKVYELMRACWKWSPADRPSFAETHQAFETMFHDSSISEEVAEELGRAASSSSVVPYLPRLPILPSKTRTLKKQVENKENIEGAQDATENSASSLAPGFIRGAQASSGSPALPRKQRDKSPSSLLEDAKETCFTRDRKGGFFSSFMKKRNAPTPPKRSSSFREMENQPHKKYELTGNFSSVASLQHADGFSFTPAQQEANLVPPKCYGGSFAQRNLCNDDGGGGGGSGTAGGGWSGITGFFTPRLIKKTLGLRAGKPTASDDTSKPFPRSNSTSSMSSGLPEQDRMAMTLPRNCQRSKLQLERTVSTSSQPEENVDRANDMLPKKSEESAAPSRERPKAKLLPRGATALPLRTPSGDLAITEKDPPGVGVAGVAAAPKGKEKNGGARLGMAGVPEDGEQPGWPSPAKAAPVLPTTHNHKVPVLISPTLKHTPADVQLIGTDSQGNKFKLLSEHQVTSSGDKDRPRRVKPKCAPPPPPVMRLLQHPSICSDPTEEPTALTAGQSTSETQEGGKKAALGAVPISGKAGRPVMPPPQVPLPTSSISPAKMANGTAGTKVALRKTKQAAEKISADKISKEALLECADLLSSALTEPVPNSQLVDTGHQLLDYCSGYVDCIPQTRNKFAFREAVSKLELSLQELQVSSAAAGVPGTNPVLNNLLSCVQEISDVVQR
Proto-oncogene tyrosine-protein kinase Src (Homo sapiens), sequence (P12931 2-536 limits assumed): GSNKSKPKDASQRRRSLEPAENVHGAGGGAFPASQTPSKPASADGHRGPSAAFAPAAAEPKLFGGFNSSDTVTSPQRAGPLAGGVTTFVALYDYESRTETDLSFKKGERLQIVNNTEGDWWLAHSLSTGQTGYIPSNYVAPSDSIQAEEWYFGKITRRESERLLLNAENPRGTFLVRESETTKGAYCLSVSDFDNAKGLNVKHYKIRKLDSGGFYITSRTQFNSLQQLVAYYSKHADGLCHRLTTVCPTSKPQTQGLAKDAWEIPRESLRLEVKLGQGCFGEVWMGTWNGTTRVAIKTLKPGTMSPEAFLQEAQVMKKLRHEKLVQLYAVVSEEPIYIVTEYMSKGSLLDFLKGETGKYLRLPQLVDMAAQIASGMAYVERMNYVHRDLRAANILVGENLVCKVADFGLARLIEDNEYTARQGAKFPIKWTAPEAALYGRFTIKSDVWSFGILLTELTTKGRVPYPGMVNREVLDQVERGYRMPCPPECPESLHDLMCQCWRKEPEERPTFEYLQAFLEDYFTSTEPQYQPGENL

For orientation: IC50 means the concentration at which inhibition is half-maximal. Take `Brc1cccc(Nc2ncnc3cc4c(cc23)OCCSCCO4)c1`: the IC50 in data set [1] is 7 nM; in data set [2], above 1000 nM.

For `Brc1cccc(Nc2ncnc3cc4c(cc23)Oc2ccccc2O4)c1`, in data set [1], the IC50 was 120 nM.

In the case of `Fc1ccc(Nc2ncnc3cc4c(cc23)OCCOCCOCCO4)cc1Cl`, the half-maximal inhibitory concentration (IC50) was 2 nM in data set [1] and 45 nM in data set [2].

With `Brc1cccc(Nc2ncnc3cc4c(cc23)OCCOCCO4)c1`, the 50% inhibitory concentration (IC50) in data set [1] is 55 nM.

Consider `Brc1cccc(Nc2ncnc3cc4c(cc23)OCCCO4)c1`, for which the 50% inhibitory concentration (IC50) in [1] was found to be 85 nM.

For the compound `Clc1cccc(Nc2ncnc3cc4c(cc23)OCCOCCOCCO4)c1`, the IC50 in data set [1] came to 2 nM; in [2], 55 nM.

As for `Brc1cccc(Nc2ncnc3cc4c(cc23)OCCOCOCOCCO4)c1`, the IC50 in [1] was found to be 5 nM; in [2], 50 nM.

By bioavailability is commonly meant dose-corrected exposure relative to a reference, in per cent. Broadly, the Cmax is the highest concentration seen after dosing. By half-life is commonly meant the time needed for the level to fall by half in the phase considered. The low end stands for fast loss, the high end for slow loss. As a reminder, the MRT is a mean duration of stay, worked out from the concentration-time curve. For `C#Cc1cccc(Nc2ncnc3cc4c(cc23)OCCOCCOCCO4)c1` [ICOTINIB], the IC50 was determined as 2 nM in data set [1] and 45 nM in data set [2]. The inhibition entry in [3], in data set [4] and in data set [5] was “inactive” each time. In [6], this compound returned a bioavailability of 52%. The Cmax in data set [7] came to 6120 ng/mL. The same compound showed an AUC in the data set on Rattus norvegicus of 49.4 µg/mL. Besides, the half-life in [8] was 2.8 h. In addition, the clearance in data set [9] was determined as 21 mL/min/kg. For the same compound, the Vd in data set [10] came out at 3.9 L/kg. The compound further displayed a mean residence time MRT in data set [11] of 6.9 h. For the same compound, the inhibition entry in the data set on A-431 was “Dose-dependent effect”.

As to `Cc1ccc(S(=O)(=O)N2CCOc3cc4ncnc(Nc5cccc(Br)c5)c4cc3OCC2)cc1`, the 50% inhibitory concentration (IC50) in [1] was found to be 150 nM.

With `Brc1cccc(Nc2ncnc3cc4c(cc23)OCCOCCOCCO4)c1`, the IC50 in data set [1] turned out to be 5 nM; in [2] it was 50 nM.

Take `Brc1cccc(Nc2ncnc3cc4c(cc23)OCCCSCCCO4)c1`: the IC50 in data set [1] is 8 nM; in data set [2] it was above 1000 nM.

Source of the values: ChEMBL document CHEMBL2086389, “Synthesis and biological evaluation of crown ether fused quinazoline analogues as potent EGFR inhibitors” (Bioorg Med Chem Lett, 2012).
